Results as given in ChEMBL document CHEMBL1177725, “6-(3,4-dichlorophenyl)-1-[(methyloxy)methyl]-3-azabicyclo[4.1.0]heptane: a new potent and selective triple reuptake inhibitor” (J Med Chem, 2010).

Assays:
Rattus norvegicus [1] = assay: Ex vivo SERT occupancy in Sprague-Dawley rat dorsal raphe at 10 mg/kg, po […] by autoradiography; format: functional
Rattus norvegicus [2] = assay: Ex vivo SERT occupancy in Sprague-Dawley rat superior coulliculus at 10 mg/kg, po […] by autoradiography; format: functional
Rattus norvegicus [3] = assay: Ex vivo SERT occupancy in Sprague-Dawley rat striatum at 10 mg/kg, po […] by autoradiography; format: functional
Rattus norvegicus [4] = assay: Ex vivo SERT occupancy in Sprague-Dawley rat cortex at 10 mg/kg, po after 1 hr by autoradiography; format: functional
Method in brief: (§1)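 Oral dosing in rats. SERT occupancy was taken from [3H]citalopram binding to brain cortex prepared 1 h after administration.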

Rattus norvegicus [5] = assay: Ex vivo SERT occupancy in Sprague-Dawley rat cortex at 20 mg/kg, po after 1 hr by autoradiography; format: functional; method in brief: as §1
Rattus norvegicus [6] = assay: Ex vivo SERT occupancy in Sprague-Dawley rat cortex at 3 mg/kg, po after 1 hr by autoradiography; format: functional; method in brief: as §1
Rattus norvegicus [7] = assay: Ex vivo SERT occupancy in Sprague-Dawley rat cortex at 1 mg/kg, po after 1 hr by autoradiography; format: functional; method in brief: as §1
Rattus norvegicus [8] = assay: Ex vivo SERT occupancy in Sprague-Dawley rat cortex at 0.3 mg/kg, po after 1 hr by autoradiography; format: functional; method in brief: as §1
Rattus norvegicus [9] = assay: Ex vivo SERT occupancy in Sprague-Dawley rat cortex at 0.1 mg/kg, po after 1 hr by autoradiography; format: functional
Rattus norvegicus [10] = assay: Ex vivo SERT occupancy in Sprague-Dawley rat cortex at 0.03 mg/kg, po after 1 hr by autoradiography; format: functional; method in brief: as §1
[11] = Ratio of drug level in brain to blood in rat; format: ADME, tissue-based
[12] = Half life in rat; format: ADME, organism-based; conditions: in vivo
[13] = Blood clearance in rat; format: ADME, organism-based
[14] = Volume of distribution in rat; format: ADME, organism-based; conditions: in vivo
[15] = Oral bioavailability in rat; format: ADME, organism-based; conditions: in vivo
[16] = molecular target: Sodium-dependent dopamine transporter (Mus musculus, UniProt Q61327); assay: Displacement of [3H]WIN-35428 from DAT in mouse brain; format: tissue-based
[17] = molecular target: Sodium-dependent noradrenaline transporter (Mus musculus, UniProt O55192); assay: Displacement of [3H]nisoxetine from NET in mouse brain; format: tissue-based
[18] = molecular target: Sodium-dependent serotonin transporter (Mus musculus, UniProt Q60857); assay: Displacement of [3H]-citalopram from SERT in mouse cortex after 2 hrs by liquid scintillation counting
Method in brief: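 Mouse cortex membranes (7 μg protein/well) were incubated 2 h at room temperature with [³H]citalopram, added at 0.25 nM. Test compound came from a 100× DMSO solution. Nonspecific binding was defined with 10 μM fluoxetine (final). Bound ligand was collected by filtration on PEI-presoaked GF/B filters, washed with ice-cold 0.9% NaCl and scintillation counted. A four-parameter logistic fit gave pIC50, converted to pKi by Cheng-Prusoff.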

[19] = molecular target: Sodium-dependent dopamine transporter (Rattus norvegicus, UniProt P23977); assay: Displacement of [3H]WIN-35428 from DAT in rat striatum after 2 hrs by liquid scintillation counting
[20] = molecular target: Sodium-dependent serotonin transporter (Rattus norvegicus, UniProt P31652); assay: Displacement of [3H]-citalopram from SERT in rat cortex after 2 hrs by liquid scintillation counting
[21] = molecular target: T1, Sodium-dependent dopamine transporter (Homo sapiens, UniProt Q01959); assay: Inhibition of [3H]dopamine reuptake at human DAT expressed in pig LLCPK cells after 1 hr; format: cell-based
Method in brief: (§2)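 Uptake SPA on stably transfected LLCPK cells with SPA beads (1.5 mg/mL SERT, NET; 2 mg/mL DAT) and 0.02% Pluronic F-127 in 20 mM HEPES, 145 mM NaCl, 5 mM KCl, pH 7.4. Cells/well: SERT 25 000, NET 50 000, DAT 75 000. Started by adding 35 nM [3H]serotonin, 45 nM [3H]noradrenalin or 75 nM [3H]dopamine (solutions added); 1 h, room temperature; four-parameter fit; n = 3.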

[22] = molecular target: T2, Sodium-dependent noradrenaline transporter (Homo sapiens, UniProt P23975); assay: Inhibition of [3H]noradrenalin reuptake at human NET expressed in pig LLCPK cells after 1 hr; format: cell-based; method in brief: as §2
[23] = molecular target: T3, Sodium-dependent serotonin transporter (Homo sapiens, UniProt P31645); assay: Inhibition of [3H]serotonin reuptake at human SERT expressed in pig LLCPK cells after 1 hr; format: cell-based; method in brief: as §2
[24] = molecular target: T1, Sodium-dependent dopamine transporter; assay: Displacement of [3H]WIN-35428 from human recombinant DAT by SPA
Method in brief: (§3)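 SPA binding on BacMam-expressed human transporter membranes (SERT 6, NET 40, DAT 20 μg/mL) with SPA beads (1 mg/mL SERT; 2 mg/mL NET, DAT), 0.02% Pluronic F-127. Radioligands: 3 nM [3H]citalopram (SERT), 10 nM [3H]nisoxetine (NET), 10 nM [3H]WIN-35,428 (DAT). Buffer 20 mM HEPES, 145 mM NaCl, 5 mM KCl, pH 7.4; overnight, room temperature; imager read; four-parameter fit, Cheng-Prusoff pKi.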

[25] = molecular target: T2, Sodium-dependent noradrenaline transporter; assay: Displacement of [3H]nisoxetine from human recombinant NET by SPA; method in brief: as §3
[26] = molecular target: T3, Sodium-dependent serotonin transporter; assay: Displacement of [3H]citalopram from human recombinant SERT by SPA; method in brief: as §3
Cytochrome P450 3A4 = Cytochrome P450 3A4 (Homo sapiens, UniProt P08684); assay: Inhibition of human CYP3A4 after 10 mins; format: ADME
Method in brief: (§4)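 Recombinant human CYP bactosomes (0.1 mg/mL) were pre-incubated 10 min at 37 °C in 50 mM phosphate pH 7.4 with compound (0.1–10 μM) and a fluorogenic substrate. Substrates: ethoxyresorufin 0.5 μM (1A2), FCA 50 μM (2C9), BMC 10 μM (2C19), MMC 10 μM (2D6), DEF 1 μM or 7-BQ 25 μM (3A4). Adding an NADPH-regenerating system started the reaction, and metabolite fluorescence was read over 10 min. The IC50 came from rate as percent of control; miconazole served as positive control, with triplicates.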

Cytochrome P450 2D6 = Cytochrome P450 2D6 (Homo sapiens, UniProt P10635); assay: Inhibition of human CYP2D6 after 10 mins; format: ADME; method in brief: as §4
Cytochrome P450 2C19 = Cytochrome P450 2C19 (Homo sapiens, UniProt P33261); assay: Inhibition of human CYP2C19 after 10 mins; format: ADME; method in brief: as §4
Cytochrome P450 2C9 = Cytochrome P450 2C9 (Homo sapiens, UniProt P11712); assay: Inhibition of human CYP2C9 after 10 mins; format: ADME; method in brief: as §4
Cytochrome P450 1A2 = molecular target: T4, Cytochrome P450 1A2 (Homo sapiens, UniProt P05177); assay: Inhibition of human CYP1A2 after 10 mins; format: ADME; method in brief: as §4
T4 sequence (P05177 whole entry): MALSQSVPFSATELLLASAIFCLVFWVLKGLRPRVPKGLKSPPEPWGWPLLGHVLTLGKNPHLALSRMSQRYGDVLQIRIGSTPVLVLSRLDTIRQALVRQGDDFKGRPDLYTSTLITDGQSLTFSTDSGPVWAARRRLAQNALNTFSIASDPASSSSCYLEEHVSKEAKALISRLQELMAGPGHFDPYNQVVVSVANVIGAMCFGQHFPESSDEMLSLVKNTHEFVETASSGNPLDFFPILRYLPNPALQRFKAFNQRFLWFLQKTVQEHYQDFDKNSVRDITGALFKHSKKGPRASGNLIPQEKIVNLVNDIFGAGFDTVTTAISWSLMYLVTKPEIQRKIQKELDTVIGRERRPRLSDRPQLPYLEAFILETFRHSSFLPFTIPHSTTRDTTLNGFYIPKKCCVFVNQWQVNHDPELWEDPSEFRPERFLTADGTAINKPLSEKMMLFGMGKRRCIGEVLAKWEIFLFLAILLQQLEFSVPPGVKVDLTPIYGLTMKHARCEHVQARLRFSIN

[27] = molecular target: T1, Sodium-dependent dopamine transporter; assay: Displacement of [N-methyl-3H]WIN-35428 from human recombinant DAT expressed in pig LLCPK cells after 2 hrs by liquid scintillation counting; format: cell-based
[28] = molecular target: T2, Sodium-dependent noradrenaline transporter; assay: Displacement of [N-methyl-3H]nisoxetine from human recombinant NET expressed in pig LLCPK cells after 2 hrs by liquid scintillation counting; format: cell-based
Rattus norvegicus [29] = assay: Ex vivo SERT occupancy in Sprague-Dawley rat substantia nigra at 10 mg/kg, po […] by autoradiography; format: functional
[30] = molecular target: T3, Sodium-dependent serotonin transporter; assay: Displacement of [N-methyl-3H]citalopram from human recombinant SERT expressed in pig LLCPK cells after 2 hrs by liquid scintillation counting; format: cell-based
Transporter = Transporter (Rattus norvegicus, UniProt Q63380); assay: Displacement of [3H]nisoxetine from NET in rat hippocampus after 2 hrs by liquid scintillation counting; format: tissue-based
Method in brief: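 Rat hippocampus membranes (40 μg protein/well), competition filtration binding run as for human recombinant NET: 1.5 nM [3H]nisoxetine, test compound added from 100x DMSO solution, 10 μM desipramine for nonspecific binding. Incubated for 2 h at room temperature, filtered on PEI-presoaked GF/B, and washed with ice-cold 0.9% NaCl. Read by scintillation counting; four-parameter logistic pIC50 converted to pKi by Cheng-Prusoff.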

T3 sequence (P31645 whole entry): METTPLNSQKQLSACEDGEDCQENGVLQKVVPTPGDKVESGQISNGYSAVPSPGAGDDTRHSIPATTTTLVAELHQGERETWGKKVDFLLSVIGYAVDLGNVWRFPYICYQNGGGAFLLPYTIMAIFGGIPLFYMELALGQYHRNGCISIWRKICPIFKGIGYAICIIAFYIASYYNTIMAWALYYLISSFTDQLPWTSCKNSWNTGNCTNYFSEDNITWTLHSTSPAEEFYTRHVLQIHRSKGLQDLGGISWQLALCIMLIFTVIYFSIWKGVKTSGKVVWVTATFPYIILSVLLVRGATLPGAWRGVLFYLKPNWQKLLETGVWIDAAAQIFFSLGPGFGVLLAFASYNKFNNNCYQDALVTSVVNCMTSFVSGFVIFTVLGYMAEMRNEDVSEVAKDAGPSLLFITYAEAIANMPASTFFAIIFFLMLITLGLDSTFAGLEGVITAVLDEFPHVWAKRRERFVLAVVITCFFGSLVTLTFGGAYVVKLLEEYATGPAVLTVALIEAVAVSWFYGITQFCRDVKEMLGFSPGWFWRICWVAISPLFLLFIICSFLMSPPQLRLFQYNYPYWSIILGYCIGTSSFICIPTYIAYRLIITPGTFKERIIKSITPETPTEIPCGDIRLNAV
T2 sequence (P23975 whole entry): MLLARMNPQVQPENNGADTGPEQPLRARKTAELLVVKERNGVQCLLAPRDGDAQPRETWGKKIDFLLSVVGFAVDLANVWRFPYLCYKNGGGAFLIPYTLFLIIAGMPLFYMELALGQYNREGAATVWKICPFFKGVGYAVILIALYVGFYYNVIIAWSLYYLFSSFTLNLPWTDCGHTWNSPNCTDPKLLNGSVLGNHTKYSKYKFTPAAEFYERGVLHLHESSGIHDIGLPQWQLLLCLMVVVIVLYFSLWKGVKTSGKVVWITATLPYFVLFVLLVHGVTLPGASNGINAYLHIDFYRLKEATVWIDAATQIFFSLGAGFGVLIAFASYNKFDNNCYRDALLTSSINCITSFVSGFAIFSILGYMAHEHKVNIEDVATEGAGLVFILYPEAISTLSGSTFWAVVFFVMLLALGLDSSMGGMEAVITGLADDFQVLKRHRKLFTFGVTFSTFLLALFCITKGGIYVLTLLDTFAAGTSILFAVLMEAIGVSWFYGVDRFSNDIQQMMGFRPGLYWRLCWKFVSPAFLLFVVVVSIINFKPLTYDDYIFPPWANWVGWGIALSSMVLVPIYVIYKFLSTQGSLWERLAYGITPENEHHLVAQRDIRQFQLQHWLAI
T1 sequence (Q01959 whole entry): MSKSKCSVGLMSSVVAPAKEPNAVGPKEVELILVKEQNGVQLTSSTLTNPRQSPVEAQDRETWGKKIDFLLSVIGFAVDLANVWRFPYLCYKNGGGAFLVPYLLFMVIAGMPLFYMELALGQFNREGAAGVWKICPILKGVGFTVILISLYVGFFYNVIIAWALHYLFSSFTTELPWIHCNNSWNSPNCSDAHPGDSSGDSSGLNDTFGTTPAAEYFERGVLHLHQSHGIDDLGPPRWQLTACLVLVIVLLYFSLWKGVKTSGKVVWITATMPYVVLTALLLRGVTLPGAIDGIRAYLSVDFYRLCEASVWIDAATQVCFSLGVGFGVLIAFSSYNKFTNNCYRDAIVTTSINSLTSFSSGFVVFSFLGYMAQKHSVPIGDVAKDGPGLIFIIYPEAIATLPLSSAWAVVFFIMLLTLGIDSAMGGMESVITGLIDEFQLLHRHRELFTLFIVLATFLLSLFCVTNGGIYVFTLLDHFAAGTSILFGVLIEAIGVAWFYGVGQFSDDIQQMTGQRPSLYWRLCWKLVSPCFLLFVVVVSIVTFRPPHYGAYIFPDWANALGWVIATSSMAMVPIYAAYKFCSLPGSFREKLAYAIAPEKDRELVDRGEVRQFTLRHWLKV
Chain of Sodium-dependent dopamine transporter (Mus musculus, UniProt Q61327) (Q61327 whole entry): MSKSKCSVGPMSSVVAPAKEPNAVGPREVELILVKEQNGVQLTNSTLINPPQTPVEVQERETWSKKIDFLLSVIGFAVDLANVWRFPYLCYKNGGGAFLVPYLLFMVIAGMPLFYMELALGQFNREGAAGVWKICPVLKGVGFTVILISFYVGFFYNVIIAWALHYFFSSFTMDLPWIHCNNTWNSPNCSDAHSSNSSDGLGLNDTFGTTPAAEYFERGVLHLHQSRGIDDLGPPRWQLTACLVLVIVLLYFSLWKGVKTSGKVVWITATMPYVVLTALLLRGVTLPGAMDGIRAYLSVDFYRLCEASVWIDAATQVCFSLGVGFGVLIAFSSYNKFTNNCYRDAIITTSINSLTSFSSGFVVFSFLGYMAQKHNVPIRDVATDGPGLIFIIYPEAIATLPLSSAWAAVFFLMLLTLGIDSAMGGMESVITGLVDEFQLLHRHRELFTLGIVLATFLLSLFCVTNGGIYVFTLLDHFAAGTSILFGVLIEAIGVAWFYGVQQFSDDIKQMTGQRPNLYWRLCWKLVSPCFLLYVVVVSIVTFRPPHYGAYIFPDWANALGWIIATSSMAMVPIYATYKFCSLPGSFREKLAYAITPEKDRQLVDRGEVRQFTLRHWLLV
Chain of Sodium-dependent serotonin transporter (Rattus norvegicus, UniProt P31652) (P31652 whole entry): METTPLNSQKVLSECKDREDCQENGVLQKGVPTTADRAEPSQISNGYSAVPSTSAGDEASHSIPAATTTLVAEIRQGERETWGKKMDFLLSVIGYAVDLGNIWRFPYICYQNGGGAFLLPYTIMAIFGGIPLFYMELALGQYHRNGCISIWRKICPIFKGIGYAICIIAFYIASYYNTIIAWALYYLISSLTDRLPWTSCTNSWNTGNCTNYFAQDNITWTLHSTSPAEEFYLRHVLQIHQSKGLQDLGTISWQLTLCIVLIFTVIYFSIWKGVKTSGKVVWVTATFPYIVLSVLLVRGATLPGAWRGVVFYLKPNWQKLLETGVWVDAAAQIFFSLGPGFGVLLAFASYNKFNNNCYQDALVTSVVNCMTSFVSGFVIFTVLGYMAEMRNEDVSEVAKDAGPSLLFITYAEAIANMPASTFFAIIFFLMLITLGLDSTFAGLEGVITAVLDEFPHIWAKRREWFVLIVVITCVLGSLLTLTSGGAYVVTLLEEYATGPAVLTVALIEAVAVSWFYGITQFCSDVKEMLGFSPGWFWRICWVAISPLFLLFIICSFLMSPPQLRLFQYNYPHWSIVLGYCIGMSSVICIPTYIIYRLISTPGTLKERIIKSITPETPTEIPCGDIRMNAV
Chain of Cytochrome P450 2C19 (P33261 whole entry): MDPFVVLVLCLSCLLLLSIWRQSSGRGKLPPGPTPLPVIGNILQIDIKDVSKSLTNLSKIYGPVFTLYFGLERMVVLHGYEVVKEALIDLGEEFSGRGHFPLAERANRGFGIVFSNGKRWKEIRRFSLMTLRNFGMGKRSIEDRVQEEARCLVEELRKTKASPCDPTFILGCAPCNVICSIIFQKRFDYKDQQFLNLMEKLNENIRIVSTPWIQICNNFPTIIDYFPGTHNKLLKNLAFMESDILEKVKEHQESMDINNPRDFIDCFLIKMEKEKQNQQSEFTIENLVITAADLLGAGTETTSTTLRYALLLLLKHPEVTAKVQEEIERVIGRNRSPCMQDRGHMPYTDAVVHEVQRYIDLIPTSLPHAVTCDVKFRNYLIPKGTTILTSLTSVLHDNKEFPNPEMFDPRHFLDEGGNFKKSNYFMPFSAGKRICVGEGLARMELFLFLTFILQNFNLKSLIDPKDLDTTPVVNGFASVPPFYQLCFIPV
Chain of Sodium-dependent serotonin transporter (Mus musculus, UniProt Q60857) (Q60857 whole entry): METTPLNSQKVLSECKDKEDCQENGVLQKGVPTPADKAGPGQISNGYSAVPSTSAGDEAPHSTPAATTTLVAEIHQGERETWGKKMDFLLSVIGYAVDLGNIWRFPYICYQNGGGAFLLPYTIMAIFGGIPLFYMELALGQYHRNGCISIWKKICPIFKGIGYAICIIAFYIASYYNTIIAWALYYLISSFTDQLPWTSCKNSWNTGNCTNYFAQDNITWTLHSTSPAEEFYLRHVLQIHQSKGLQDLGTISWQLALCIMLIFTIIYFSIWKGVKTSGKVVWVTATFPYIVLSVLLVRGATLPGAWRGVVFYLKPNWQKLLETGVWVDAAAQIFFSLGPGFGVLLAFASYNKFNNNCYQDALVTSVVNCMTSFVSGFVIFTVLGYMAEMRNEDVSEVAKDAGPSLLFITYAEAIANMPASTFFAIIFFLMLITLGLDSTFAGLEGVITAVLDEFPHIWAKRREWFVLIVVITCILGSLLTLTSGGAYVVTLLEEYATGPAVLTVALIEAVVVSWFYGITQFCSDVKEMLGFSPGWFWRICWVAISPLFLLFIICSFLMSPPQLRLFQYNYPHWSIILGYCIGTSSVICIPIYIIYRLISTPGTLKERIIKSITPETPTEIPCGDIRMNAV
Chain of Cytochrome P450 2C9 (P11712 whole entry): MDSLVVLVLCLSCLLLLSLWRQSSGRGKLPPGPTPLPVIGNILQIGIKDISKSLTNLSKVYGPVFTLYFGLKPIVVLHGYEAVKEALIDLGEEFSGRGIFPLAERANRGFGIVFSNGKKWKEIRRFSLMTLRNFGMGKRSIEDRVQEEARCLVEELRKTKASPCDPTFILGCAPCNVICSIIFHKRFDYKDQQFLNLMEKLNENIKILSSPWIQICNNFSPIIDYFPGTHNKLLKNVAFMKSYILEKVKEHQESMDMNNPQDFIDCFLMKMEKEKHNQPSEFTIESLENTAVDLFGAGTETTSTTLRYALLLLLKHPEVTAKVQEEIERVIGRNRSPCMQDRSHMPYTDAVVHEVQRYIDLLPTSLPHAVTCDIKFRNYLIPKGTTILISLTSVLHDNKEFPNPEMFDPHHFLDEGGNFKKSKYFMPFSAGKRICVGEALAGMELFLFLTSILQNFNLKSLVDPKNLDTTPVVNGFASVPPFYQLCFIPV
Chain of Sodium-dependent dopamine transporter (Rattus norvegicus, UniProt P23977) (P23977 whole entry): as the sequence (Q61327 whole entry) above, with P21S, V57A, S194A, R600H, V619L counted along it

In the case of `COC[C@@]12CNCC[C@]1(c1ccc(Cl)c(Cl)c1)C2` (relative stereo; 17) [GSK1360707], the Activity (Rattus norvegicus [1]) is reported as 87.92%, the Activity (Rattus norvegicus [2]) is reported as “>=95%” and the Activity (Rattus norvegicus [3]) is reported as “>=95%”. The Activity (Rattus norvegicus [4]) was “>=95%”, the Activity (Rattus norvegicus [5]) was 98.2% and the Activity (Rattus norvegicus [6]) was 82.8%. The Activity (Rattus norvegicus [7]) was 58.2%, the Activity (Rattus norvegicus [8]) was 36.3% and the Activity (Rattus norvegicus [9]) was 12.6%. For the same compound, the Activity (Rattus norvegicus [10]) was 4.6%, the Kp [11] was 6.3 and the half-life [12] was 1.7 h. For the same compound, the clearance [13] was 48 mL/min, the Vd [14] was 5.8 L/kg and the bioavailability [15] was 54%. For the same compound, the Ki [16] was 10 nM, the Ki [17] was 1.58 nM and the Ki [18] was 1.58 nM. The Ki [19] was 10 nM, the Ki [20] was 1.26 nM and the IC50 [21] was 2 nM. It also gave an IC50 [22] of 2 nM, an IC50 [23] of 3.98 nM and a Ki [24] of 12 nM. The Ki [25] was 12 nM, the Ki [26] was 1.05 nM and the IC50 (Cytochrome P450 3A4) was 10000 nM. For the same compound, the IC50 (Cytochrome P450 2D6) was 3000 nM, the IC50 (Cytochrome P450 2C19) was 10000 nM and the IC50 (Cytochrome P450 2C9) was 10000 nM. For the same compound, the IC50 (Cytochrome P450 1A2) was 10000 nM, the Ki [27] was 10 nM and the Ki [28] was 7.94 nM. The Activity (Rattus norvegicus [29]) was “>=95%”, the Ki [30] was 0.631 nM and the Ki (Transporter) was 2.51 nM.
